Consider 21 molecules from ChEMBL document CHEMBL1949672 (J Med Chem, 2012).

The target in experiment [1] is T1, Adenosine receptor A2a (Homo sapiens, UniProt P29274). Put plainly: Binding affinity to A2A adenosine receptor.
The target of experiment [2] is T1, Adenosine receptor A2a. Briefly: Displacement of [3H]2-[p-(2-carboxyethyl)phenylethylamino]-5'-N-ethylcarboxamido-adenosine from human A2A adenosine receptor expressed in HEK293 cell membranes after 60 mins. (In general: Displacement assays read how much labelled ligand stays bound in the presence of the test substance.)
The next experiment deals with T2, Adenosine receptor A1 (Homo sapiens, UniProt P30542).
T2 sequence (P30542 whole entry): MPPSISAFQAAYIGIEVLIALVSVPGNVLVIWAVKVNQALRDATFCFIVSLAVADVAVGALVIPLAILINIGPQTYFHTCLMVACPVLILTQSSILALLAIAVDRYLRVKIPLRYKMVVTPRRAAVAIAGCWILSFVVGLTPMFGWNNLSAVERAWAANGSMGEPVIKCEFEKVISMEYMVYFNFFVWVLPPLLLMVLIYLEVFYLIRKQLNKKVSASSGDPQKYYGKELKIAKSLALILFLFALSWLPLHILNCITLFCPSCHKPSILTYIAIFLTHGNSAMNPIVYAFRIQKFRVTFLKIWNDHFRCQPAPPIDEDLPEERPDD
Put plainly: Displacement of [3H]N6-phenylisopropyladenosine from human A1 adenosine receptor expressed in CHO cell membranes after 60 mins. The method, boiled down: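 Membranes (40 µg/tube) from CHO cells stably expressing human A1 AR were incubated with 1 nM [3H]R-PIA in 50 mM Tris·HCl pH 7.4 with 10 mM MgCl2, at 25°C for 60 min. Nonspecific binding was defined with 10 µM CPA.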

For experiment [3], the target named is T1, Adenosine receptor A2a. Put plainly: Agonist activity at human A2A adenosine receptor expressed in CHO cells assessed as stimulation of forskolin-induced cAMP production at 10 uM preincubated for 45 mins prior forskolin treatment measured after 15 mins by liquid scintillation spectrometry relative to 2-[p-(2-carboxyethyl)phenylethylamino]-5'-N-ethylcarboxamido-adenosine. Format: functional, cell-based. In outline:
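CHO cells expressing human A2A AR; test compound at a single concentration of 10 µM; cyclic AMP production measured and expressed as mean percentage of the response to the full agonist CGS21680 (10 µM).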
In general terms: Cyclic AMP is a second messenger, typically raised through Gs and lowered through Gi signalling.

The nature of experiment [4]: Displacement of [1251]PAPAAPEC from A2A adenosine receptor expressed in bovine striatal membranes after 1 hr by gamma counting. Format: cell membranes, Bos taurus, Striatum, Membrane.
Another experiment deals with T3, Adenosine receptor A3 (Homo sapiens, UniProt P0DMS8).
T3 sequence (P0DMS8 whole entry): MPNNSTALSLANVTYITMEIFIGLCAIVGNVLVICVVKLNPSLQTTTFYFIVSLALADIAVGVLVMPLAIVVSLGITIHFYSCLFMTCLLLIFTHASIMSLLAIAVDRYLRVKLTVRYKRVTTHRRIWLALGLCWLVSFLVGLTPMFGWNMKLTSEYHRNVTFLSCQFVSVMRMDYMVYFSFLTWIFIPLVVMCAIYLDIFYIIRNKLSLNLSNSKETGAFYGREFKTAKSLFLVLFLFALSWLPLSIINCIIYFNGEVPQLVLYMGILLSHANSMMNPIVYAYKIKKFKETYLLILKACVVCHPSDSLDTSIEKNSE
Briefly: Displacement of [125I]N6-(4-amino-3-iodobenzyl)adenosine-5'-N-methyluronamide from human A3 adenosine receptor expressed in CHO cell membranes after 60 mins.

SMILES strings stand for the structures.

What is called Ki is the equilibrium dissociation constant of an inhibitor or competing ligand from its target. Low values mean a stronger hold on the target, high ones a looser hold on the target. For orientation: Emax means the greatest response seen or fitted, relative to the assay's reference.

T1 sequence (P29274 whole entry): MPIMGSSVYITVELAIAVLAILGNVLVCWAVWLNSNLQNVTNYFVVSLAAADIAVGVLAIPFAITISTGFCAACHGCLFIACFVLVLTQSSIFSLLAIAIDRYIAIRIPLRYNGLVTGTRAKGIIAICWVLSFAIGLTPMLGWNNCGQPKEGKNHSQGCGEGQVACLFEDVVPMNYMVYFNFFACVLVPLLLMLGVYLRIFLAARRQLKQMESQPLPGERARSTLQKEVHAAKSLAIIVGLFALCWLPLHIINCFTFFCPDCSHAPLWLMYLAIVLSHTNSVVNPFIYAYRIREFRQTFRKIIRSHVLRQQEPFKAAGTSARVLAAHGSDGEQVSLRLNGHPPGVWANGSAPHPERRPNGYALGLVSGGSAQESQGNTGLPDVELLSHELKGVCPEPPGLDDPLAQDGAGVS

`CCNC(=O)[C@H]1C[C@@H](n2cnc3c(N[C@H](CC)Cc4sccc4Cl)ccnc32)[C@H](O)[C@@H]1O`: at Adenosine receptor A2a [1], the Ki came out at 56 nM. This lies in the double-digit nanomolar range.

For `CCNC(=O)[C@H]1O[C@@H](n2cnc3c(N)nc(NCCc4ccc(CCC(=O)N[C@@H](Cc5ccccc5)C(=O)OC)cc4)nc32)[C@H](O)[C@@H]1O`, the inhibitory constant (Ki) is 160 nM on Adenosine receptor A2a [2] and 1080 nM on Adenosine receptor A1. Also, the Emax at Adenosine receptor A2a [3] worked out at 111%.

Turning to `CCNC(=O)[C@H]1O[C@@H](n2cnc3c(N)nc(NCCc4ccc(CCC(=O)NCCNC(=S)Nc5ccc(N=C=S)cc5)cc4)nc32)[C@H](O)[C@@H]1O`, in experiment [4], the affinity corresponds to a Ki of 7.1 nM.

For `CCNC(=O)[C@H]1O[C@@H](n2cnc3c(N)nc(NCCc4ccc(CCC(=O)N[C@@H](Cc5ccccc5)C(=O)O)cc4)nc32)[C@H](O)[C@@H]1O`, the figures for the Ki on Adenosine receptor A3, at Adenosine receptor A2a [2] and on Adenosine receptor A1 were 260 nM, 63.7 nM and 640 nM, respectively. Further, the maximum response (Emax) at Adenosine receptor A2a [3] worked out at 103%.

For `CCNC(=O)[C@H]1O[C@@H](n2cnc3c(N)nc(NCCc4ccc(CCC(=O)N[C@H](CCCN=C(N)N)C(=O)O)cc4)nc32)[C@H](O)[C@@H]1O`, the Ki worked out at 220 nM at Adenosine receptor A3, 50 nM at Adenosine receptor A2a [2] and 990 nM on Adenosine receptor A1.

At Adenosine receptor A2a [1], `COc1cc(OC)cc([C@@H](CNc2ncnc3c2ncn3[C@@H]2O[C@H](CO)[C@@H](O)[C@H]2O)c2ccccc2C)c1` came in with an inhibition constant Ki of 168 nM. That is a sub-micromolar value.

With `CCNC(=O)[C@H]1O[C@@H](n2cnc3c(N)nc(NCCc4ccc(CCC(=O)N[C@@H](Cc5cnc[nH]5)C(=O)O)cc4)nc32)[C@H](O)[C@@H]1O`, the values for the Ki at Adenosine receptor A3, at Adenosine receptor A2a [2] and at Adenosine receptor A1 were 830 nM, 110 nM and 1000 nM, respectively.

`CCNC(=O)[C@H]1O[C@@H](n2cnc3c(N)nc(NCCc4ccc(CCC(=O)N[C@@H](Cc5c[nH]c6ccccc56)C(=O)O)cc4)nc32)[C@H](O)[C@@H]1O`: the Ki on Adenosine receptor A3 was found to be 200 nM; at Adenosine receptor A2a [2], 71.7 nM; at Adenosine receptor A1 it was 1060 nM. Moreover, the Emax on Adenosine receptor A2a [3] was 95.8%.

On to `CCNC(=O)[C@H]1O[C@@H](n2cnc3c(N)nc(NCCc4ccc(CCC(=O)N[C@@H](CC(=O)O)C(=O)O)cc4)nc32)[C@H](O)[C@@H]1O`, for which the values for the inhibition constant (Ki) at Adenosine receptor A3, at Adenosine receptor A2a [2] and on Adenosine receptor A1 were 1460 nM, 180 nM and 1900 nM, respectively. The Emax at Adenosine receptor A2a [3] is 94.8%.

With `O=C(NCCN1CCCCC1)c1nc(NCC(c2ccccc2)c2ccccc2)c2ncn([C@@H]3O[C@H](CO)[C@@H](O)[C@H]3O)c2n1`, the Ki on Adenosine receptor A2a [1] worked out at 20.1 nM.

For the molecule `CCNC(=O)[C@H]1O[C@@H](n2cnc3c(N)nc(NCCc4ccc(CCC(=O)N[C@@H](Cc5c[nH]cn5)C(=O)O)cc4)nc32)[C@H](O)[C@@H]1O`, the Emax on Adenosine receptor A2a [3] was found to be 105%.

Consider `CCNC(=O)[C@H]1O[C@@H](n2cnc3c(N)nc(NCCc4ccc(CCC(=O)N[C@@H](CCCN=C(N)N)C(=O)O)cc4)nc32)[C@H](O)[C@@H]1O`, for which the inhibition constant (Ki) on Adenosine receptor A3 came to 620 nM; on Adenosine receptor A2a [2] it was 100 nM; at Adenosine receptor A1, 1110 nM.

On to `CCNC(=O)[C@H]1O[C@@H](n2cnc3c(N)nc(NCCc4ccc(CCC(=O)N[C@H](Cc5c[nH]c6ccccc56)C(=O)OC)cc4)nc32)[C@H](O)[C@@H]1O`, for which the values for the inhibitory constant (Ki) at Adenosine receptor A3, on Adenosine receptor A2a [2] and on Adenosine receptor A1 were 250 nM, 130 nM and 1610 nM, respectively. In addition, the maximum response (Emax) on Adenosine receptor A2a [3] was 119%.

On to `CCNC(=O)[C@H]1O[C@@H](n2cnc3c(N)nc(NCCc4ccc(CCC(=O)N[C@H](Cc5ccccc5)C(=O)O)cc4)nc32)[C@H](O)[C@@H]1O`, for which the Ki on Adenosine receptor A3 stood at 140 nM; on Adenosine receptor A2a [2], 34 nM; at Adenosine receptor A1, 550 nM. Further, the Emax on Adenosine receptor A2a [3] was determined as 93.4%.

On to `CCNC(=O)[C@H]1O[C@@H](n2cnc3c(N)nc(NCCc4ccc(CCC(=O)N[C@H](Cc5ccccc5)C(=O)OC)cc4)nc32)[C@H](O)[C@@H]1O`, for which the Ki was 84.3 nM at Adenosine receptor A2a [2] and 1230 nM on Adenosine receptor A1. Moreover, on Adenosine receptor A2a [3], the Emax amounted to 92.6%.

As to `CCNC(=O)[C@H]1O[C@@H](n2cnc3c(N)nc(NCCc4ccc(CCC(=O)N[C@H](CC(=O)O)C(=O)O)cc4)nc32)[C@H](O)[C@@H]1O`, the Ki at Adenosine receptor A3 amounted to 790 nM; at Adenosine receptor A2a [2] it was 110 nM; at Adenosine receptor A1, 1180 nM. In addition, at Adenosine receptor A2a [3], the Emax is 94.3%.

Regarding `CCNC(=O)[C@H]1O[C@@H](n2cnc3c(N)nc(NCCc4ccc(CCC(=O)N[C@H](CCCNC(=N)N)C(=O)O)cc4)nc32)[C@H](O)[C@@H]1O`, the Emax on Adenosine receptor A2a [3] was found to be 94.7%.

For `CCNC(=O)[C@H]1O[C@@H](n2cnc3c(N)nc(NCCc4ccc(CCC(=O)N[C@H](Cc5c[nH]cn5)C(=O)O)cc4)nc32)[C@H](O)[C@@H]1O`, the inhibitory constant (Ki) at Adenosine receptor A3 is 320 nM; at Adenosine receptor A2a [2], 40 nM; on Adenosine receptor A1, 350 nM. Besides, the maximal response (Emax) on Adenosine receptor A2a [3] was 106%.

Turning to `CCNC(=O)[C@H]1O[C@@H](n2cnc3c(N)nc(NCCc4ccc(CCC(=O)N[C@@H](CCCNC(=N)N)C(=O)O)cc4)nc32)[C@H](O)[C@@H]1O`, on Adenosine receptor A2a [3], the maximal response (Emax) stood at 94.5%.

As for `CCNC(=O)[C@H]1O[C@@H](n2cnc3c(N)nc(NCCc4ccc(CCC(=O)N[C@@H](Cc5c[nH]c6ccccc56)C(=O)OC)cc4)nc32)[C@H](O)[C@@H]1O`, the Ki at Adenosine receptor A3 stood at 140 nM; on Adenosine receptor A2a [2] it was 87.2 nM; at Adenosine receptor A1 it was 1670 nM. Moreover, at Adenosine receptor A2a [3], the maximal effect (Emax) stood at 104%.

For the molecule `CCNC(=O)[C@H]1O[C@@H](n2cnc3c(N)nc(NCCc4ccc(CCC(=O)N[C@H](Cc5c[nH]c6ccccc56)C(=O)O)cc4)nc32)[C@H](O)[C@@H]1O`, the Ki on Adenosine receptor A3 came out at 520 nM; on Adenosine receptor A2a [2], 130 nM; on Adenosine receptor A1 it was 2160 nM. Further, the Emax at Adenosine receptor A2a [3] was 113%.
